According to the RNAGym collection of RNA variant scans (doi:10.1126/science.aae0568):
Variants at the floor of the assay were thinned out.

B1: tRNA (parent)
chain: GUUCCGUUGGCGUAAUGGUAACGCGUCUCCCUCCUAAGGAGAAGACUGCGGGUUCGAGUCCCGUACGGAACG

Variants of: B1
Assay: yeast fitness relative to wild type (ratio to wild type); higher = fitter; tRNA-Arg(CCU), competitive growth, 37 C, YPD
How it was run: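 Amplicons of the tRNA-Arg(CCU) gene were sequenced, 100-nucleotide paired-end, from the start population and from each end population of a pooled yeast competition. The competition, in six parallel replicates, lasted 24 hours in YPD at 37°C. Fitness relative to wild type was calculated from changes in genotype frequencies. Genotypes had to have ≥ 100 starting reads, and estimates < 0.5 were set to 0.5.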

First: C22A C31U C34G
Second: A21G C27G C33G
The yeast fitness of the first is higher: 0.536 for the first, no more than 0.5 for the second.

First: C22G C31G C61U
Second: A21G C22A G63C G67A
The yeast fitness of the first is higher: 0.587 for the first, no more than 0.5 for the second.

First: C22A G50C A65G
Second: C22G U64G
The yeast fitness of the first is lower: no more than 0.5 for the first, 0.8 for the second.

Compared with C22G C31U C61G, C22G C33G A36U is lower in yeast fitness: 0.614 for the first, no more than 0.5 for the second.

A21G C30A U32G G67A A69C and C22G C49G C66A cannot be ordered by yeast fitness: no more than 0.5 for the first, no more than 0.5 for the second.

Compared with C22A C31G C46A C49U U54C G68A, A21U U54A G56C A70G is lower in yeast fitness: 0.581 for the first, 0.576 for the second.

A21U U35C G51C and A21G G23A C66G cannot be ordered by yeast fitness: no more than 0.5 for the first, no more than 0.5 for the second.

A21U C34G G51C G63C A65C and A21G A45C C62U G68C A69G cannot be ordered by yeast fitness: no more than 0.5 for the first, no more than 0.5 for the second.

First: A21G U28G C62G
Second: A21G C29U
The yeast fitness of the first is lower: no more than 0.5 for the first, 0.944 for the second.

Going from C22G A45G C49U A70U to A21U A70U, the yeast fitness rises from no more than 0.5 to 0.754.

C22A G23C C34U A36G A40U G67A and A21U C22U G48C A65G C66U cannot be ordered by yeast fitness: no more than 0.5 for the first, no more than 0.5 for the second.

Compared with A21G A70G, A21G U47G is lower in yeast fitness: 0.992 for the first, 0.525 for the second.

First: A21G U32C A65U G68A
Second: C22A U35A G58A
The yeast fitness of the first is higher: 0.63 for the first, no more than 0.5 for the second.

Compared with A21G C61A G67A, A21U A42U C66U is lower in yeast fitness: 0.532 for the first, no more than 0.5 for the second.

Going from C22G U26A to C22A G68U, the yeast fitness falls from 1.08 to 0.825.

Compared with C22A G68C, C22A G68A is higher in yeast fitness: 0.822 for the first, 0.869 for the second.

Compared with C22A C27U, A21U A65U is lower in yeast fitness: 0.976 for the first, 0.793 for the second.

C22A G23A C33U A42U A69U and C22A C24G U53A cannot be ordered by yeast fitness: no more than 0.5 for the first, no more than 0.5 for the second.

First: A21G U32A C66U
Second: C22A U26A A36U G56C C60G
The yeast fitness of the first is higher: 0.512 for the first, no more than 0.5 for the second.

First: C22U A36C A69C
Second: C22G A40C
The yeast fitness of the first is lower: no more than 0.5 for the first, 0.68 for the second.

Going from C22U A36C A65G to A21G C46U G56C A69U, the yeast fitness falls from 0.564 to no more than 0.5.

Compared with C22G C29A U53A C66U, C22G C27G C31G C49U C61G A69U is higher in yeast fitness: no more than 0.5 for the first, 0.534 for the second.

A21G C55U C66U and C22A C29G G58A G67C cannot be ordered by yeast fitness: no more than 0.5 for the first, no more than 0.5 for the second.

Going from A21U C29U C31U U54C A70G to A21U G67C, the yeast fitness rises from no more than 0.5 to 0.645.

Compared with A21U G67U, C22G U35C A57C is lower in yeast fitness: 0.742 for the first, 0.61 for the second.

Going from A21G C49G U59C to A21U C22G U59C, the yeast fitness falls from 0.583 to no more than 0.5.

C22G C31U C49U C61A and C22G C27U C62A A65G cannot be ordered by yeast fitness: no more than 0.5 for the first, no more than 0.5 for the second.

Going from A21G C31A to C22A C24G G56C, the yeast fitness falls from 0.962 to 0.786.

C22A A40C G50C G67C and A21G C61G C62U cannot be ordered by yeast fitness: no more than 0.5 for the first, no more than 0.5 for the second.

Going from A21G C66U to C22A C24A, the yeast fitness falls from 0.858 to 0.54.

Going from C22G C31A A43G A69U to A21G C62U, the yeast fitness rises from no more than 0.5 to 0.924.

Compared with C22G G25C A37G, A21G C34G A40G is higher in yeast fitness: no more than 0.5 for the first, 0.572 for the second.

C22G C29G G68C and C22G C34A A36U A42C C46G cannot be ordered by yeast fitness: no more than 0.5 for the first, no more than 0.5 for the second.

First: C22G U28A A40U A57U
Second: C22G C55U
The yeast fitness of the first is lower: 0.657 for the first, 0.739 for the second.

A21U A37U A40U G50C G56C and A21U C27G C33U C34A G51C A57C cannot be ordered by yeast fitness: no more than 0.5 for the first, no more than 0.5 for the second.

First: C22G U47A A70C
Second: A21G C29U G38C
The yeast fitness of the first is lower: no more than 0.5 for the first, 0.814 for the second.

Going from C22G C34U A43C A69U to C22A U53C, the yeast fitness rises from no more than 0.5 to 0.764.

Compared with C22A G25A U64A, C22G C27G is lower in yeast fitness: 0.629 for the first, 0.597 for the second.

A21U C24G U28A U59A and C22G G25A G41C A57U cannot be ordered by yeast fitness: no more than 0.5 for the first, no more than 0.5 for the second.

First: C22G C31G G67A
Second: C22G C34A G58A C66A
The yeast fitness of the first is higher: 0.615 for the first, no more than 0.5 for the second.

Going from A21G A36G A42U to C22G G23C C27A U28C C60A, the yeast fitness falls from 0.75 to no more than 0.5.

First: A21G A37C A57C G58A
Second: C22A G25A A69C
The yeast fitness of the first is lower: no more than 0.5 for the first, 0.784 for the second.

First: C22A C24G A65U A69C
Second: A21G G44C A69U
The yeast fitness of the first is lower: no more than 0.5 for the first, 0.681 for the second.

Going from A21G C29U A37U G63C to C22A A45C, the yeast fitness rises from no more than 0.5 to 0.665.

Compared with A21G U26C G48C, C22U A36C A45C C55G C62A G68A is lower in yeast fitness: 0.615 for the first, no more than 0.5 for the second.

First: C22G C55U U59A A65C
Second: C22G C24A G38A
The yeast fitness of the first is lower: no more than 0.5 for the first, 0.544 for the second.

Compared with A21G G56A, C22G C27G C31G C61G A69U is lower in yeast fitness: 1.08 for the first, 0.62 for the second.

A21G C27G C60G A70C and C22G A37G A45C G51U cannot be ordered by yeast fitness: no more than 0.5 for the first, no more than 0.5 for the second.

Compared with C22A C24G A36C, A21G G23A C27U C66U is higher in yeast fitness: no more than 0.5 for the first, 0.533 for the second.

C22G C24A G38A G44C U59A and C22G G23C A42U C62A cannot be ordered by yeast fitness: no more than 0.5 for the first, no more than 0.5 for the second.

Going from C22G G48C A69C to A21U C31U A57U, the yeast fitness falls from 0.589 to no more than 0.5.

First: C22A C27G G41A C62A
Second: C22A C31G U35C
The yeast fitness of the first is higher: 0.655 for the first, no more than 0.5 for the second.

Compared with C22G C27G C31G, A21G C34G G56A C66G is lower in yeast fitness: 0.571 for the first, no more than 0.5 for the second.

Compared with A21G C49U U59G, C22A C29U C55U is lower in yeast fitness: 0.619 for the first, 0.579 for the second.

Going from A21U C22U A43G to A21G C27U C30G U32G C46G G48A C60A, the yeast fitness rises from no more than 0.5 to 0.561.

Going from A21U G68U to A21U G38C A43U G50A A65C, the yeast fitness falls from 0.752 to no more than 0.5.

Going from A21C U64A to C22A G63C A65C, the yeast fitness falls from 0.799 to no more than 0.5.

Going from A21U A43G to C22G G52A, the yeast fitness rises from 0.752 to 0.772.

Going from A21U C24G C49A U54G to C22G C31G C66U, the yeast fitness rises from 0.56 to 0.64.

First: A21U A69C A70G
Second: A21G C30G A36G C46G A57U
The yeast fitness of the first is higher: 0.594 for the first, 0.551 for the second.

Going from A21G G58C U59C to A21G C29U A36U A43U C62A, the yeast fitness falls from 0.961 to 0.559.

First: A21G C33G G38A A69C
Second: C22A U28C G67A
The yeast fitness of the first is lower: no more than 0.5 for the first, 0.538 for the second.

C22G G41A A43C G51C C66U G67U and C22G G50C A57G cannot be ordered by yeast fitness: no more than 0.5 for the first, no more than 0.5 for the second.

C22G C27U U35C G39C A42C G48A and C22G U32C U54A A65G cannot be ordered by yeast fitness: no more than 0.5 for the first, no more than 0.5 for the second.

Compared with A21U C30A, A21U C66A is lower in yeast fitness: 0.757 for the first, 0.574 for the second.

Going from C22G C30U U54C to A21U C24U A37U G51U, the yeast fitness falls from 0.554 to no more than 0.5.

Compared with A21G G67U A70U, C22G C24G C55G is lower in yeast fitness: 0.607 for the first, no more than 0.5 for the second.

Compared with C22A C29G C61U, A21G G56U G58C is higher in yeast fitness: no more than 0.5 for the first, 0.661 for the second.

C22G U28C U47A and A21U A42C U47G G63A A69U cannot be ordered by yeast fitness: no more than 0.5 for the first, no more than 0.5 for the second.

A21U C61A G67A and C22G C49G C62G cannot be ordered by yeast fitness: no more than 0.5 for the first, no more than 0.5 for the second.

A21C U32C C60G and C22A C29U C62G cannot be ordered by yeast fitness: no more than 0.5 for the first, no more than 0.5 for the second.

First: C22G G39A G67C
Second: A21G C27U
The yeast fitness of the first is lower: 0.526 for the first, 1.03 for the second.

First: A21G C27A
Second: A21G C27G
The yeast fitness of the first is higher: 0.757 for the first, 0.562 for the second.

A21U C34G A42U C61U and A21G A43U C49U U53C C61G cannot be ordered by yeast fitness: no more than 0.5 for the first, no more than 0.5 for the second.

Compared with C22A C60A, A21U U28G G56A is lower in yeast fitness: 0.659 for the first, no more than 0.5 for the second.

Going from C22G C33G to C22G G58A, the yeast fitness rises from 0.685 to 1.07.

C22G G48C G67C and C22A C29U U53A C66U cannot be ordered by yeast fitness: no more than 0.5 for the first, no more than 0.5 for the second.

First: C22G C34A A36U
Second: C22G U35C
The yeast fitness of the first is lower: 0.656 for the first, 0.8 for the second.

First: A21U C34G G52A C61A
Second: C22G A45U
The yeast fitness of the first is lower: 0.553 for the first, 0.712 for the second.

Compared with A21G A45C U59C A69G, C22A U26A is higher in yeast fitness: 0.539 for the first, 0.949 for the second.

Compared with A21U C22G C66U, A21G C30U U53A A57U A65U is lower in yeast fitness: 0.568 for the first, no more than 0.5 for the second.

Going from C22G C24A G38A G67A to C22A C33G A43C C49U U64C, the yeast fitness falls from 0.531 to no more than 0.5.

Going from C22G C30G C33G A37U C61G to A21G C31G C66A, the yeast fitness falls from 0.683 to 0.505.

For A21U U54C, the yeast fitness was 0.703.
